ChEMBL document CHEMBL3745596, “Chlorophenoxy aminoalkyl derivatives as histamine H(3)R ligands and antiseizure agents” (Bioorg Med Chem, 2016)
Active and inactive are the calls of the source.

Key:
Mus musculus [1] = test: Neurotoxicity in CF1 albino mouse assessed as death at 300 mg/kg, ip after 0.5 hrs by rotarod test; type: toxicity, organism-based; conditions: in vivo
Outline: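 Male albino CF-1 mice dosed ip with compound suspended in 0.5% methylcellulose, then placed on a 1-inch knurled plastic rod turning at 6 rpm. A fall three times within 1 min counted as neurotoxicity. Observations were made at 0.5 h and 4 h after dosing. Result given as animals showing toxicity per animals tested, with the kind of toxicity recorded.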

Mus musculus [2] = test: Anticonvulsant activity in CF1 albino mouse temporal lobe epilepsy model at 30 mg/kg, ip; type: functional, organism-based
Outline: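 Adult male CF1 mice corneal-kindled to 5 consecutive secondarily generalized seizures (Racine stage 4 or 5). Four fully kindled mice dosed ip and tested 0.5 h later; seizure score below 3 counted protected.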

Rattus norvegicus [3] = test: Anticonvulsant activity in Sprague-Dawley rat assessed as protection against pilocarpine-induced convulsive status epilepticus at 65 mg/kg, ip; type: functional, organism-based
Outline: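 Male Sprague Dawley rats (150–180 g) dosed ip, pilocarpine 50 mg/kg ip given; compound dosed immediately at first behavioral Stage 3 seizure or 30 min later. Number protected from Racine Stage 3 or greater seizures recorded.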

Mus musculus [4] = test: Neurotoxicity in CF1 albino mouse at 50 mg/kg, ip after 0.5 hrs by rotarod test; type: toxicity, organism-based; conditions: in vivo
Outline: (§1)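 Rotarod neurotoxicity in male albino CF-1 mice dosed ip with compound suspended in 0.5% methylcellulose. Animal placed on a 1 inch diameter knurled plastic rod rotating at 6 rpm. Neurotoxicity scored when the animal falls off three times within 1 min. Readout is number of animals toxic/number tested at the stated time after dosing. TD50 with 95% confidence interval from the quantitative study.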

Mus musculus [5] = test: Anticonvulsant activity in CF1 albino mouse assessed as protection against subcutaneous pentetrazole-induced seizure at 30 mg/kg, ip after 4 hrs; type: functional, organism-based
Outline: (§2)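 Male CF-1 mice, ip in 0.5% methylcellulose; pentetrazole at CD97 (85 mg/kg) injected subcutaneously in a loose fold of neck skin. Observed 30 min; absence of even a threshold seizure (single clonic spasm lasting at least 5 s) counted as protection. Scored protected/tested, or ED50.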

Mus musculus [6] = test: Neurotoxicity in CF1 albino mouse at 30 mg/kg, ip after 0.5 hrs by rotarod test; type: toxicity, organism-based; conditions: in vivo; outline: as §1
Rattus norvegicus [7] = test: Neurotoxicity in Sprague-Dawley rat at 30 mg/kg, ip after 1 hr by rotarod test; type: toxicity, organism-based; conditions: in vivo
Outline: (§3)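 Male Sprague–Dawley rats given compound ip as a suspension in 0.5% methylcellulose, groups of four. Rotarod: 1 inch knurled rod at 6 rpm; three falls within 1 min counts as neurotoxic. Scored as number toxic/number tested at pretreatment times between 0.25 and 4 h, or at the stated time.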

Mus musculus [8] = test: Neurotoxicity in CF1 albino mouse at 3 mg/kg, ip after 0.5 hrs by rotarod test; type: toxicity, organism-based; conditions: in vivo; outline: as §1
Mus musculus [9] = test: Neurotoxicity in CF1 albino mouse at 50 mg/kg, ip after 2 hrs by rotarod test; type: toxicity, organism-based; conditions: in vivo; outline: as §1
Mus musculus [10] = test: Anticonvulsant activity in CF1 albino mouse assessed as protection against subcutaneous pentetrazole-induced seizure at 30 mg/kg, ip after 0.5 hrs; type: functional, organism-based; outline: as §2
Mus musculus [11] = test: Anticonvulsant activity in CF1 albino mouse assessed as protection against 6 Hz-psychomotor-induced seizure at 50 mg/kg, ip after 4 hrs; type: functional, organism-based
Outline: (§4)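 Male CF-1 mice, ip suspension in 0.5% methylcellulose. Corneal stimulation 0.2 ms monopolar rectangular pulses at 6 Hz, 32 mA for 3 s via constant-current device; mice without minimal clonic phase seizure counted protected. Groups of four; read at 0.25, 0.5, 1, 2, 4 h; result as protected/tested.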

Rattus norvegicus [12] = test: Neurotoxicity in Sprague-Dawley rat at 30 mg/kg, ip after 2 hrs by rotarod test; type: toxicity, organism-based; conditions: in vivo; outline: as §3
Mus musculus [13] = test: Anticonvulsant activity in CF1 albino mouse assessed as protection against 6 Hz-psychomotor-induced seizure at 50 mg/kg, ip after 0.25 hrs; type: functional, organism-based; outline: as §4
Mus musculus [14] = test: Anticonvulsant activity in CF1 albino mouse assessed as protection against maximal electroshock-induced seizure at 100 mg/kg, ip after 0.5 hrs; type: functional, organism-based
Outline: (§5)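 Male CF-1 mice dosed ip as suspension in 0.5% methylcellulose. Corneal electrodes deliver 60 Hz alternating current, 50 mA for […], after a drop of 0.5% tetracaine HCl in 0.9% NaCl per eye. Protection means abolition of hindlimb tonic extension; scored as protected/tested, or ED50 with 95% confidence interval.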

Mus musculus [15] = test: Neurotoxicity in CF1 albino mouse at 10 mg/kg, ip after 0.5 hrs by rotarod test; type: toxicity, organism-based; conditions: in vivo
Outline: (§6)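 Rotarod neurotoxicity in male CF-1 mice dosed ip as 0.5% methylcellulose suspension: mouse placed on 1 inch knurled rod rotating at 6 rpm; toxicity when the animal falls off three times within 1 min, with other signs noted. Scored as toxic/tested at 0.5 h and 4 h.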

Rattus norvegicus [16] = test: Anticonvulsant activity in ip dosed Sprague-Dawley rat assessed as protection against subcutaneous pentetrazole-induced seizure after 0.25 hrs; type: functional
Rattus norvegicus [17] = test: Neurotoxicity in Sprague-Dawley rat at 30 mg/kg, ip after 4 hrs by rotarod test; type: toxicity, organism-based; conditions: in vivo; outline: as §3
[18] = Neuroprotective activity in hippocampal slice (unknown origin) assessed as protection against kainic acid-induced cell death using propidium iodide staining; type: functional; conditions: Hippocampus
Outline: (§7)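 Organotypic hippocampal slice cultures exposed to NMDA or kainic acid alone or with compound; propidium iodide in all wells; PI fluorescence intensity of slices, proportional to cell death, compared with excitotoxin-only slices; qualitative.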

Mus musculus [19] = test: Neurotoxicity in CF1 albino mouse at 300 mg/kg, ip after 4 hrs by rotarod test; type: toxicity, organism-based; conditions: in vivo; outline: as §1
Rattus norvegicus [20] = test: Protective index, ratio of TD50 for ip dosed Sprague-Dawley rat to ED50 for ip dosed Sprague-Dawley rat assessed as protection against maximal electroshock-induced seizure after 0.5 hrs; type: functional
Outline: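 PI = TD50/ED50. Male CF-1 mice or male Sprague–Dawley rats given compound ip as 0.5% methylcellulose suspension. MES: 60 Hz corneal current, 50 mA mice or 150 mA rats, for […] after tetracaine eye drops; protection is abolition of hindlimb tonic extension.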

Rattus norvegicus [21] = test: Neurotoxicity in Sprague-Dawley rat at 30 mg/kg, ip after 0.25 hrs by rotarod test; type: toxicity, organism-based; conditions: in vivo; outline: as §3
Mus musculus [22] = test: Anticonvulsant activity in CF1 albino mouse assessed as protection against 6 Hz-psychomotor-induced seizure at 50 mg/kg, ip after 2 hrs; type: functional, organism-based; outline: as §4
Mus musculus [23] = test: Anticonvulsant activity in CF1 albino mouse assessed as protection against 6 Hz-psychomotor-induced seizure at 50 mg/kg, ip after 1 hr; type: functional, organism-based; outline: as §4
Mus musculus [24] = test: Neurotoxicity in CF1 albino mouse at 45 mg/kg, ip after 0.25 to 0.5 hrs by rotarod test; type: toxicity, organism-based; conditions: in vivo; outline: as §1
Mus musculus [25] = test: Neurotoxicity in CF1 albino mouse at 50 mg/kg, ip after 1 hr by rotarod test; type: toxicity, organism-based; conditions: in vivo; outline: as §1
Mus musculus [26] = test: Neurotoxicity in CF1 albino mouse at 50 mg/kg, ip after 0.25 hrs by rotarod test; type: toxicity, organism-based; conditions: in vivo; outline: as §1
Mus musculus [27] = test: Anticonvulsant activity in CF1 albino mouse assessed as protection against maximal electroshock-induced seizure at 30 mg/kg, ip after 4 hrs; type: functional, organism-based; outline: as §5
Mus musculus [28] = test: Neurotoxicity in ip dosed CF1 albino mouse after 0.25 hrs by rotarod test; type: toxicity, organism-based; conditions: in vivo
Outline: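 Rotarod neurotoxicity in male albino CF-1 mice dosed ip with compound suspended in 0.5% methylcellulose. Animal placed on a 1 inch diameter knurled plastic rod rotating at 6 rpm. Neurotoxicity scored when the animal falls off three times within 1 min. Readout is number of animals toxic/number tested at the stated time after dosing.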

Mus musculus [29] = test: Neurotoxicity in CF1 albino mouse at 30 mg/kg, ip after 4 hrs by rotarod test; type: toxicity, organism-based; conditions: in vivo; outline: as §1
Mus musculus [30] = test: Neurotoxicity in CF1 albino mouse at 50 mg/kg, ip after 4 hrs by rotarod test; type: toxicity, organism-based; conditions: in vivo; outline: as §1
Rattus norvegicus [31] = test: Anticonvulsant activity in Sprague-Dawley rat assessed as protection against maximal electroshock-induced seizure at 30 mg/kg, ip after 4 hrs; type: functional, organism-based
Mus musculus [32] = test: Anticonvulsant activity in CF1 albino mouse assessed as protection against maximal electroshock-induced seizure at 30 mg/kg, ip after 0.5 hrs; type: functional, organism-based; outline: as §5
Rattus norvegicus [33] = test: Anticonvulsant activity in ip dosed Sprague-Dawley rat assessed as protection against maximal electroshock-induced seizure after 0.25 hrs; type: functional
Histamine H3 receptor = Histamine H3 receptor (Homo sapiens, UniProt Q9Y5N1); test: Displacement of [3H]-Nalpha-methylhistamine from human recombinant histamine H3 receptor expressed in HEK293 cells after 90 mins; type: cell-based
Histamine H3 receptor, sequence (Q9Y5N1 whole entry): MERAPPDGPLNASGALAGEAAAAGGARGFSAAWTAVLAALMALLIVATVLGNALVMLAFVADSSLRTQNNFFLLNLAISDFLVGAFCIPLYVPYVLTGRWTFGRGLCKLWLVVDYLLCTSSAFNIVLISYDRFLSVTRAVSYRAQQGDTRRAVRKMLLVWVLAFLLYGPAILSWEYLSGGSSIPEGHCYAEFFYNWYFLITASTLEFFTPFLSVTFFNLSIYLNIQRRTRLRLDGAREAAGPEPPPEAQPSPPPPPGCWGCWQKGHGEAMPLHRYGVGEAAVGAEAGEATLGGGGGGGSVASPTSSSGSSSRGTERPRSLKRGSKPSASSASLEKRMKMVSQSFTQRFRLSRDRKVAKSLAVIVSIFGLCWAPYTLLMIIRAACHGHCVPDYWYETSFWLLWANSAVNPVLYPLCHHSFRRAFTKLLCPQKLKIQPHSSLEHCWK

Rattus norvegicus [34] = test: Neurotoxicity in Sprague-Dawley rat at 30 mg/kg, ip after 0.5 hrs by rotarod test; type: toxicity, organism-based; conditions: in vivo; outline: as §3
Mus musculus [35] = test: Neurotoxicity in CF1 albino mouse at 100 mg/kg, ip after 4 hrs by rotarod test; type: toxicity, organism-based; conditions: in vivo; outline: as §1
Rattus norvegicus [36] = test: Anticonvulsant activity in Sprague-Dawley rat assessed as protection against maximal electroshock-induced seizure at 30 mg/kg, po; type: functional
Mus musculus [37] = test: Anticonvulsant activity in CF1 albino mouse assessed as protection against maximal electroshock-induced seizure at 3 mg/kg, ip after 0.5 hrs; type: functional, organism-based; outline: as §5
Mus musculus [38] = test: Anticonvulsant activity in CF1 albino mouse assessed as protection against maximal electroshock-induced seizure at 10 mg/kg, ip after 0.5 hrs; type: functional, organism-based; outline: as §5
[39] = Neuroprotective activity in hippocampal slice (unknown origin) assessed as protection against NMDA-induced cell death using propidium iodide staining; type: functional; conditions: Hippocampus; outline: as §7
Mus musculus [40] = test: Neurotoxicity in CF1 albino mouse assessed as unable to grasp rotarod, sedated and myoclonic jerks at 100 mg/kg, ip after 0.5 hrs by rotarod test; type: toxicity, organism-based; conditions: in vivo; outline: as §6

## Clc1ccc(OCCCCCCN2CCCCCC2)cc1.O=C(O)C(=O)O
Mus musculus [1]
  Activity: Toxic
Mus musculus [2]
  Activity: inactive
Rattus norvegicus [3]
  Activity: Active
Mus musculus [4]
  Activity: Non-toxic
Mus musculus [5]
  Activity: inactive
Mus musculus [6]
  Activity: Non-toxic
Rattus norvegicus [7]
  Activity: Non-toxic
Mus musculus [8]
  Activity: Non-toxic
Mus musculus [9]
  Activity: Non-toxic
Mus musculus [10]
  Activity: inactive
Mus musculus [11]
  Activity: inactive
Rattus norvegicus [12]
  Activity: Non-toxic
Mus musculus [13]
  Activity: inactive
Mus musculus [14]
  Activity: Active
Mus musculus [15]
  Activity: Non-toxic
Rattus norvegicus [16]
  ED50: > 47 mg/kg
Rattus norvegicus [17]
  Activity: Non-toxic
[18]
  Activity: inactive
Mus musculus [19]
  Activity: Non-toxic
Rattus norvegicus [20]
  Ratio TD50/ED50: 3.2
Rattus norvegicus [21]
  Activity: Non-toxic
Mus musculus [22]
  Activity: inactive
Mus musculus [23]
  Activity: inactive
Mus musculus [24]
  Activity: Toxic
Mus musculus [25]
  Activity: Non-toxic
Mus musculus [26]
  Activity: Non-toxic
Mus musculus [27]
  Activity: inactive
Mus musculus [28]
  TD50 (median neurotoxic dose): 36.2 mg/kg
Mus musculus [29]
  Activity: Non-toxic
Mus musculus [30]
  Activity: Non-toxic
Rattus norvegicus [31]
  Activity: inactive
Mus musculus [32]
  Activity: Active
Rattus norvegicus [33]
  ED50: 14 mg/kg
Histamine H3 receptor
  Ki: 237 nM
Rattus norvegicus [34]
  Activity: Non-toxic
Mus musculus [35]
  Activity: Non-toxic
Rattus norvegicus [36]
  Activity: 25%
Mus musculus [37]
  Activity: inactive
Mus musculus [38]
  Activity: inactive
[39]
  Activity: inactive
Mus musculus [40]
  Activity: Toxic
